Results gathered from unrelated publications.
Target: Epithelial discoidin domain-containing receptor 1 (DDR1, Homo sapiens, UniProt Q08345)

Compound | test | conditions | endpoint | result
Cc1cnc(NC2CCOCC2)nc1-n1cnc(C(=O)NC(CN)c2cc(F)cc(Cl)c2)c1 (centres unmarked) | enzyme activity, inhibitor, radiometric | 1 µM | remaining activity | 104%
Nc1c(C(=O)NCc2ccc(C(=O)NCCCC3CCCCC3)cc2)cnn1-c1ccccc1 | binding, competition with immobilised ligand | 1 µM | remaining binding | 43%
Cc1sc(C(=O)NC2COC2)cc1-n1cc(NC(=O)Nc2c(F)cccc2Cl)cn1 | enzyme activity, inhibitor | 10 µM | remaining activity | 83.7%
Cc1cc(NC(=O)c2cccc3cc(-c4cccc5[nH]nc(N)c45)ccc23)ccc1F | enzyme activity, inhibitor | 0.1 µM | activity vs control | 61%
O=C(Nc1cnn(-c2csc(C(=O)NC3COC3)c2)c1)Nc1ccccc1Cl | enzyme activity, inhibitor | 5 µM | remaining activity | 98.4%
Cc1ccc(C(=O)NCc2ccsc2)cc1C#Cc1cn(C(C)C)c2ncnc(N)c12 | enzyme activity, inhibitor | 1 µM | activity vs control | 0%
CNC(=O)c1cc2c(Oc3ccc(NC(=O)C4(C(=O)Nc5ccc(F)cc5)CC4)cc3)ccnc2cc1OC | enzyme activity, inhibitor, radiometric | 1 µM | inhibition | 88%
COCCOc1nc(-c2ccc(Cl)nc2)nc2c1CN(C(=O)c1ncn3ccccc13)CC2 | cell-free assay, competition with immobilised ligand | 0.1 µM | remaining binding | 100%
CC/C(=N\NC(=O)NCc1cccc(O)c1)c1ccc(O)c(C)c1O | enzyme activity, inhibitor | 0.1 µM | inhibition | -0.9%
C[C@H]1CCN(c2nccc(-c3cnn4ncccc34)n2)C1 | binding | 1 µM | remaining binding | 100%
Cc1ccc(NC(=O)c2ccc(C)c(C(F)(F)F)c2)cc1C#Cc1nn(C2CCC(O)CC2)c2ncnc(N)c12 (centres unmarked) | cell-free assay | 10 µM | remaining signal | -2%
Nc1ncnc2occ(-c3ccc(NC(=O)Nc4cc(C(F)(F)F)ccc4F)cc3)c12 | cell-free assay | 20 µM | remaining signal | 0.25%
CCOCCn1cc(C(=O)Nc2ccc(-n3nc(-c4cccnc4)cc3C(F)(F)F)cn2)ccc1=O | cell-free assay, competition with immobilised ligand | 1 µM | remaining binding | 69%
COc1cc2nccc(Oc3ccc(NC(=O)c4c5n(n(-c6ccc(F)cc6)c4=O)CCCC5)cc3)c2cc1OC | enzyme activity, inhibitor | 0.1 µM | inhibition | 42%
COc1cc(Cl)c(C(=O)N[C@@H](CN[C@H]2CC[C@@H](N)CC2)Cc2ccc(C#N)cc2)cc1-c1ccc(CN[C@H](C)c2ccc(C)cc2)o1 | enzyme activity, inhibitor | 1 µM | remaining activity | 112%
CN1CC(Oc2cnc(C#N)cc2-c2ccn3nc(NC(=O)C4CC4)cc3c2)C1 | enzyme activity, inhibitor | 1 µM | inhibition | 29%
CC(C)(O)[C@H]1CC[C@H](Nc2ccc3ncc(-c4cccc(C(F)(F)F)c4)n3n2)CC1 | enzyme activity, inhibitor | 1 µM | remaining activity | 6.32%
